{"source": "ChEMBL document CHEMBL4052590", "about": "“Anti-Osteoporotic Activity of Harpagoside by Upregulation of the BMP2 and Wnt Signaling Pathways in Osteoblasts and Suppression of Differentiation in Osteoclasts” (J Nat Prod, 2017)", "key": {"[1]": {"experiment": "Cytotoxicity against mouse MC3T3-E1 cells assessed as cell viability up to 4 uM after 72 hrs by MTT assay", "assay_type": "cell-based", "details": "read-out: Activity", "method_in_brief": "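MC3T3-E1 cells (1 × 10^4 cells/mL) exposed to a range of concentrations for 72 h at 37 °C, 5% CO2. MTT added (500 μg/mL final) for 4 h, formazan dissolved in DMSO, A570 read. Viability given as % of solvent control; IC50 by nonlinear regression of % survival versus concentration.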"}, "MC3T3-E1 [2]": {"test_system": "MC3T3-E1", "experiment": "Upregulation of OPG protein expression in mouse MC3T3-E1 cells up to 4 uM after 48 hrs in presence of ascorbic acid and beta-glycerophosphate by Western blot analysis", "assay_type": "functional, cell-based"}, "Mus musculus [3]": {"organism": "Mus musculus", "experiment": "Activation of Wnt signaling pathway in mouse MC3T3-E1 cells assessed as increase in Runx2 mRNA expression after 48 hrs in presence of ascorbic acid and beta-glycerophosphate by real-time PCR analysis", "assay_type": "cell-based"}, "Osteoclast": {"test_system": "Osteoclast", "experiment": "Inhibition of RANKL/M-CSF-induced osteoclast differentiation in mouse bone marrow-derived osteoclasts assessed as downregulation of NFATc1 protein expression up to 4 uM after 48 hrs by Western blot analysis", "assay_type": "functional, cell-based", "method_in_brief": "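Mouse bone marrow cells were taken from 4-week-old mice and primed 24 h in 30 ng/mL M-CSF. They were then given 100 ng/mL RANKL plus 30 ng/mL M-CSF, with or without compound, for 48 h. Lysates were made in boiling SDS buffer and quantified by BCA. 40–50 μg was run on SDS-PAGE and immunoblotted on PVDF with β-actin reference and ECL read-out.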"}, "Mus musculus [4]": {"test_system": "Mus musculus", "experiment": "Anti-osteoporotic activity in ovariectomized ICR mouse assessed as increase in ratio of bone volume to tissue volume of femur at 2 to 10 mg/kg, po after 12 weeks by microcomputed tomography", "assay_type": "functional, organism-based"}, "Mus musculus [5]": {"test_system": "Mus musculus", "experiment": "Anti-osteoporotic activity in ovariectomized ICR mouse assessed as increase in trabecular number in femur at 2 to 10 mg/kg, po after 12 weeks by microcomputed tomography", "assay_type": "functional, organism-based"}, "Mus musculus [6]": {"test_system": "Mus musculus", "experiment": "Anti-osteoporotic activity in ovariectomized ICR mouse assessed as increase in trabecular thickness in femur at 2 to 10 mg/kg, po after 12 weeks by microcomputed tomography", "assay_type": "functional, organism-based"}, "Mus musculus [7]": {"test_system": "Mus musculus", "experiment": "Anti-osteoporotic activity in ovariectomized ICR mouse assessed as suppression of changes in trabecular separation in femur at 2 to 10 mg/kg, po after 12 weeks by microcomputed tomography", "assay_type": "functional, organism-based"}, "Mus musculus [8]": {"test_system": "Mus musculus", "experiment": "Anti-osteoporotic activity in ovariectomized ICR mouse assessed as suppression of changes in structure model index levels in femur at 2 to 10 mg/kg, po after 12 weeks by microcomputed tomography", "assay_type": "functional, organism-based"}, "Mus musculus [9]": {"test_system": "Mus musculus", "experiment": "Decrease in OVX-induced increase in body weight in ICR mouse at 2 to 10 mg/kg, po for 12 weeks", "assay_type": "functional, organism-based"}, "Mus musculus [10]": {"test_system": "Mus musculus", "experiment": "Effect on calcium level in serum of OVX-induced bone loss ICR mouse model at 5 mg/kg, po for 12 weeks by ELISA (reference value: 9.3 +/- 0.3 mg/dl)", "assay_type": "functional"}, "Mus musculus [11]": {"test_system": "Mus musculus", "experiment": "Effect on […] level in serum of OVX-induced bone loss ICR mouse model at 5 mg/kg, po for 12 weeks by ELISA (reference value: 8.2 +/- 0.4 mg/dl)", "assay_type": "functional"}, "Mus musculus [12]": {"test_system": "Mus musculus", "experiment": "Effect on alkaline phosphatase activity in serum of OVX-induced bone loss ICR mouse model at 5 mg/kg, po for 12 weeks using p-NPP as substrate (reference value: 84.9 +/- 4.2 U/L)", "assay_type": "functional"}, "Mus musculus [13]": {"test_system": "Mus musculus", "experiment": "Effect on TRAP activity in serum of OVX-induced bone loss ICR mouse model at 10 mg/kg, po for 12 weeks (reference value: 19.8 +/- 1.0 U/L)", "assay_type": "functional"}, "Mus musculus [14]": {"test_system": "Mus musculus", "experiment": "Effect on C-terminal telopeptide level in serum of OVX-induced bone loss ICR mouse model at 2 mg/kg, po for 12 weeks by ELISA (reference value: 95.7 +/- 3.8 ng/ml)", "assay_type": "functional"}, "Mus musculus [15]": {"test_system": "Mus musculus", "experiment": "Effect on C-terminal telopeptide level in serum of OVX-induced bone loss ICR mouse model at 5 mg/kg, po for 12 weeks by ELISA (reference value: 95.7 +/- 3.8 ng/ml)", "assay_type": "functional"}, "Mus musculus [16]": {"test_system": "Mus musculus", "experiment": "Effect on C-terminal telopeptide level in serum of OVX-induced bone loss ICR mouse model at 10 mg/kg, po for 12 weeks by ELISA (reference value: 95.7 +/- 3.8 ng/ml)", "assay_type": "functional"}, "MC3T3-E1 [17]": {"test_system": "MC3T3-E1", "experiment": "Upregulation of OPN protein expression in 2 days differentiated mouse MC3T3-E1 cells up to 4 uM after 48 hrs in presence of ascorbic acid and beta-glycerophosphate by Western blot analysis", "assay_type": "functional, cell-based"}, "[18]": {"molecular_target": "T1, Catenin beta-1 (Mus musculus) (UniProt Q02248)", "T1 sequence (whole entry)": "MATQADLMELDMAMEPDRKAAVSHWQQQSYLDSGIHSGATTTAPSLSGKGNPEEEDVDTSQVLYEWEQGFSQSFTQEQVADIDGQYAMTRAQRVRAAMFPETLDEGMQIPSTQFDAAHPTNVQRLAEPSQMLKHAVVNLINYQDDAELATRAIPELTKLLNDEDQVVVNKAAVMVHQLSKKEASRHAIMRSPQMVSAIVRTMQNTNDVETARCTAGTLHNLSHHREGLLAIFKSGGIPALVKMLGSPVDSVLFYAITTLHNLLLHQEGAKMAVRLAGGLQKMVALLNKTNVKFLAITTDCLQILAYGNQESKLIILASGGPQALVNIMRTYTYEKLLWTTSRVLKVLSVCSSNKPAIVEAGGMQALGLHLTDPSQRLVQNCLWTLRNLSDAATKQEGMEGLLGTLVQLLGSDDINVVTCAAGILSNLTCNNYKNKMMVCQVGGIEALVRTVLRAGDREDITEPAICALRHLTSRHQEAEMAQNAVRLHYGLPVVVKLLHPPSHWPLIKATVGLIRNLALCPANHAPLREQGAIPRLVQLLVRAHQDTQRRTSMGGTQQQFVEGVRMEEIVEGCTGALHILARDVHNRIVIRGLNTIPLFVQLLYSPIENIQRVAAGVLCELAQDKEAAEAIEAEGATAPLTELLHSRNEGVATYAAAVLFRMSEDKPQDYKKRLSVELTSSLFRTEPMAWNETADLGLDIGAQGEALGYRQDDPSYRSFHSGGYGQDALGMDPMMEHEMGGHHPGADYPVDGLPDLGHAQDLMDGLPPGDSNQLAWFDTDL", "experiment": "Downregulation of beta-catenin phosphorylated protein expression in mouse MC3T3-E1 cells up to 4 uM after 48 hrs in presence of ascorbic acid and beta-glycerophosphate by Western blot analysis", "assay_type": "cell-based", "method_in_brief": "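MC3T3-E1 cells given 400 μM ascorbic acid plus 5 mM β-glycerophosphate, exposed to test compound or not for 48 h. Lysed in boiling SDS sample buffer, protein measured by BCA. 40−50 μg of lysate run on 8% or 10% SDS-PAGE and transferred to PVDF. Blocked in 5% milk, probed with primary antibodies for 3 h at room temperature or overnight at 4 °C, detected by ECL.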"}, "MC3T3-E1 [19]": {"test_system": "MC3T3-E1", "experiment": "Induction of OCN mRNA expression in mouse MC3T3-E1 cells up to 4 uM after 48 hrs in presence of ascorbic acid and beta-glycerophosphate by real-time PCR analysis"}}, "note": "Activity calls are given as the source filed them. No cut-off for these calls is given here.", "data": [{"smiles": "C[C@]1(OC(=O)/C=C/c2ccccc2)C[C@@H](O)[C@]2(O)C=CO[C@@H](O[C@@H]3O[C@H](CO)[C@@H](O)[C@H](O)[C@H]3O)[C@@H]21", "note": "[HARPAGOSIDE]", "values": [{"measurement": "viability at 72 h", "setting": "[1]", "value": "> 90", "unit": "%"}, {"measurement": "Activity", "setting": "MC3T3-E1 [2]", "value": "Active"}, {"measurement": "Activity", "setting": "Mus musculus [3]", "value": "Dose-dependent effect"}, {"measurement": "inhibition", "setting": "Osteoclast", "value": "Active"}, {"measurement": "Activity", "setting": "Mus musculus [4]", "value": "Active"}, {"measurement": "Activity", "setting": "Mus musculus [5]", "value": "Active"}, {"measurement": "Activity", "setting": "Mus musculus [6]", "value": "Active"}, {"measurement": "Activity", "setting": "Mus musculus [7]", "value": "Active"}, {"measurement": "Activity", "setting": "Mus musculus [8]", "value": "Active"}, {"measurement": "Activity", "setting": "Mus musculus [9]", "value": "Active"}, {"measurement": "Activity", "setting": "Mus musculus [10]", "value": 9.6, "unit": "mg/dL"}, {"measurement": "Activity", "setting": "Mus musculus [11]", "value": 8, "unit": "mg/dL"}, {"measurement": "Activity", "setting": "Mus musculus [12]", "value": 82.6, "unit": "U/L"}, {"measurement": "Activity", "setting": "Mus musculus [13]", "value": 7.7, "unit": "U/L"}, {"measurement": "Activity", "setting": "Mus musculus [14]", "value": 88.5, "unit": "ng/mL"}, {"measurement": "Activity", "setting": "Mus musculus [15]", "value": 85.9, "unit": "ng/mL"}, {"measurement": "Activity", "setting": "Mus musculus [16]", "value": 80.7, "unit": "ng/mL"}, {"measurement": "Activity", "setting": "MC3T3-E1 [17]", "value": "Dose-dependent effect"}, {"measurement": "Activity", "setting": "[18]", "value": "Active"}, {"measurement": "Activity", "setting": "MC3T3-E1 [19]", "value": "Active"}]}]}
